Results from different studies.
Lines come from different studies, so protocols differ.
Effect on: cell growth or viability

Structure (SMILES) | cell line | test | conditions | measurement | value
Cc1cc(Nc2ncc(Cl)c(Nc3ccccc3S(=O)(=O)C(C)C)n2)c(OC(C)C)cc1C1CCNCC1 | NCI-H2228 | MTT | 1 µg/mL, 72 h | inhibition | 80%
FC1CCN(C2(CNCc3ccc(-c4ccccc4)o3)COC2)C1 (stereo not drawn) | A 172 | – | 30 µM, 48 h | viability | 97.6%
Cc1ccc(C(CS(=O)(=O)c2ccccc2)=NNc2nc(C)c(N=Nc3cccc(C)c3)s2)cc1 | SK-MEL-23 | MTT | 0.4 µM, 48 h | viability | 65.4%
C[C@@H](Oc1cc(-c2cnn(C3CCNCC3)c2)cnc1N)c1c(Cl)ccc(F)c1Cl | NCI-H2228 | MTT | 0.2 µg/mL, 72 h | inhibition | 64.4%
Cc1ccc(C(CS(=O)(=O)c2ccccc2)=NNc2nc(-c3ccc(OCCCCOc4ccc(-c5csc(NN=C(CS(=O)(=O)c6ccccc6)c6ccc(C)cc6)n5)cc4)cc3)cs2)cc1 | SK-MEL-23 | MTT | 6.3 µM, 48 h | viability | 58.6%
COc1ccc(-c2ccc(-c3ccc(C(=N)N)nc3)s2)cc1 | RXF 393 | – | – | GI50 | 1770 nM
Cc1ccc(C(CS(=O)(=O)c2ccccc2)=NN=C2N=C(c3ccc(Br)cc3)CS2)cc1 | SK-MEL-23 | MTT | 100 µM, 48 h | viability | 45.7%
Cc1cccc2cc(CNCC3(N4CCCC4)COC3)cnc12 | A 172 | – | 30 µM, 48 h | viability | 92.6%
NCCOc1cc(NC(=O)c2cccc(C(=O)Nc3cc(OCCN)c4ccccc4n3)n2)nc2ccccc12 | HT-1080 | ATP luminescence | 72 h | IC50 | 300 nM
COc1cccc(Oc2ccccc2NC(=O)CNC(=O)c2cccc3ccccc23)c1 | RXF 393 | SRB | 48 h | GI50 | 166 nM
Fc1ccc2c(CNCC3(N4CCC(F)C4)COC3)c[nH]c2c1 (stereo not drawn) | A 172 | – | 30 µM, 48 h | viability | 80.6%
Cc1ccc(C(CS(=O)(=O)c2ccccc2)=NNC2=NC(=O)C(=NNc3ccccc3)S2)cc1 | SK-MEL-23 | MTT | 1.6 µM, 48 h | viability | 42.9%
FC1CCN(C2(CNCc3ccc(-c4ccccc4Cl)o3)COC2)C1 (stereo not drawn) | A 172 | – | 30 µM, 48 h | viability | 60.4%
COc1ccc(-c2ccc(-c3ccc(C(=N)N)nc3)s2)cc1Cl | RXF 393 | – | – | GI50 | 1760 nM
Clc1ccccc1-c1ccc(CNCC2(N3CCCC3)COC2)o1 | A 172 | – | 30 µM, 48 h | viability | 70.6%
COc1cc(Nc2nccc(-c3cnn4nc(OC)ccc34)n2)cc(C(F)(F)F)c1 | HT-1080 | ATP luminescence | – | IC50 | 180 nM
NC(=S)NN=C(CS(=O)(=O)c1ccccc1)c1ccc(F)cc1 | SK-MEL-23 | MTT | 25 µM, 48 h | viability | 45.4%
c1cc2c(cc1CNCC1(N3CCCC3)COC1)OCCO2 | A 172 | – | 30 µM, 48 h | viability | 96.6%
